Compound activity (PubChem BioAssay)
The list is not random: actives were taken first. Their share in the collection is about 3%.
5HT1a ag = 5-HT1a (human) receptor agonism | P08908 | CHO 5-HT1a Ga15 NFAT-bla reporter, FRET ratio; 0% basal, 100% maximal reference agonist | activation, % at 10 µM | 65,000 tested, 0.56% active | AID 567;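 active = activation above the screen-wide mean activation plus 3 SD, cut at about 19% in these data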;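 note: 0% = DMSO wells and 100% = 5-CT at EC100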
Target sequence (P08908 whole entry, looked up): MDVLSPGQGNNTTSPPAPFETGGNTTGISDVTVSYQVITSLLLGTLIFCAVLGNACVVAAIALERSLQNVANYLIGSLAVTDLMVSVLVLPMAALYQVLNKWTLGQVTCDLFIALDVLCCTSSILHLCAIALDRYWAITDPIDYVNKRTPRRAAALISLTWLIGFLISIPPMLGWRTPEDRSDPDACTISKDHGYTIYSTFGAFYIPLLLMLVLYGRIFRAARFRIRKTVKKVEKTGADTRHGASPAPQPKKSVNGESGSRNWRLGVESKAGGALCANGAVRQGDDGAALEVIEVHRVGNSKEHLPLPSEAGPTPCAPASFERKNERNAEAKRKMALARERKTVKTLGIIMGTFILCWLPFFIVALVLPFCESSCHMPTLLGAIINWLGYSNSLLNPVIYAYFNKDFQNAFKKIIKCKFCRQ
S1P3 agonist = agonists of human S1P3 receptor; S1P3 NFAT-BLA reporter cells, agonism, FRET ratio; relative to 1 µM S1P, basal subtracted; activation, % at 4.5 µM; Q99500; 60,000 tested, 0.1% active; AID 373;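 active = activation above the screen-wide mean plus 3 SD, cut at about 4.5% in these data, passing the limit was not always enough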
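Assay system: stable CHO line with human S1P3, Gα16, NFAT-BLA reporter; Detection: FRET β-lactamase substrate fluorescence, excitation 405 nm, 460/535 nm emission ratio, background-subtracted; Read-out: percent activation versus median 1 µM S1P response, basal-subtracted, per plate; Incubation: cells plated overnight, compound 4 h 37 °C, substrate 2 h RT.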
5HT1a antag = 5-HT1a (human) receptor antagonism; P08908; CHO 5-HT1a Ga15 NFAT-bla reporter, antagonist mode; inhibition, % at 10 µM; 62,000 tested, 0.68% active; AID 612;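 active = inhibition above the mean of all tested compounds plus 3 SD, cut at about 43% in these data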;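 note: receptor stimulated by 5-CT agonist at 100 nM near EC80; beta-lactamase reporter measured by ratiometric fluorescence of a cleavable substrate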
HTR1E antagonist = antagonists of human 5-HT1E serotonin receptor; 65,000 tested, 0.99% active; AID 571; inhibition, % at 6 µM; CHO 5-HT1E Ga15 NFAT-bla reporter, FRET, antagonist;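 active = inhibition above a set limit, the mean inhibition across every tested compound plus 3 SD, cut at about 29% in these data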;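 note: signal is the 460 over 535 nm emission ratio of beta-lactamase substrate; 0% = agonist plus DMSO wells and 100% = wells without agonist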
S1P1 ag-PAM = S1P1 (human) agonism or agonism potentiation. S1P1 CRE-bla cells, forskolin, beta-lactamase FRET, potentiator mode; S1P1 agonist co-added at EC20, 2 nM; 100% = saturating reference agonist, 0% = basal. activation, % at 9.5 µM. 56,000 tested, 0.57% active;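 active = activation above a cutoff set at the mean activation of all tested compounds plus 3 SD, cut at about 54% in these data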;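 note: forskolin at 4 µM as EC80 and the EC20 agonist is SEW2871; 100% = SEW2871 at its EC100 plus forskolin at EC80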
5HT1E ag = 5-HT1E (human) receptor agonism | CHO 5-HT1E Ga15 NFAT-bla reporter, FRET; 0% DMSO wells, 100% control agonist wells | 65,000 tested, 0.69% active | activation, % at 6 µM;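 active = activation above a set limit, the screen-wide mean activation plus 3 SD, cut at about 8.5% in these data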;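 note: 100% = positive control agonist at 1 µM giving full maximal response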
Starred values were filed as active, the others as inactive.

What do the screens show for `O=C(c1ccco1)N1CCN(CC2CC3C=CC2C3)CC1` (configuration not stated)?
5HT1a ag: 4; S1P3 agonist: -1; 5HT1a antag: 2; HTR1E antagonist: 21; S1P1 ag-PAM: 15; 5HT1E ag: 0

What do the screens show for `CCCn1c(NCc2ccco2)nc2ccccc21`?
5HT1a ag: -3; S1P3 agonist: 1; 5HT1a antag: 4; HTR1E antagonist: -8; S1P1 ag-PAM: -8; 5HT1E ag: 0

How did Nc1nonc1/C(=N/O)N1CCCC1 do in these assays?
5HT1a ag: 130*; S1P3 agonist: 0; 5HT1a antag: 17; HTR1E antagonist: 9; S1P1 ag-PAM: 8; 5HT1E ag: -1

How did CCOC(=O)N1CCN(CC(O)COc2c(OC)cccc2OC)CC1 (configuration not stated) do in these assays?
5HT1a ag: 168*; S1P3 agonist: 1; 5HT1a antag: -10; HTR1E antagonist: -7; S1P1 ag-PAM: -6; 5HT1E ag: 0

Results for Cc1cccc(NC(=O)CNc2cc(C)ccc2C)c1 ?
5HT1a ag: -1; 5HT1a antag: 7; HTR1E antagonist: -8; 5HT1E ag: 0

How did COCCOC(=O)c1c(C)nc(SCC(=O)Nc2ccc(OC)cc2)c(C#N)c1-c1ccco1 do in these assays?
5HT1a ag: 5; S1P3 agonist: -1; HTR1E antagonist: 34*; S1P1 ag-PAM: 3; 5HT1E ag: 0

How did CC(C)C(NC(=O)CNC(=O)OC(C)(C)C)C(=O)NCc1ccccc1 (configuration not stated) do in these assays?
5HT1a ag: 0; S1P3 agonist: -1; 5HT1a antag: -6; HTR1E antagonist: 2; S1P1 ag-PAM: -3; 5HT1E ag: -1

How did COc1ccc(CCn2c(N)c(C(=O)NCc3ccco3)c3nc4ccccc4nc32)cc1OC do in these assays?
5HT1a ag: 1; S1P3 agonist: 7.3*; 5HT1a antag: 6; HTR1E antagonist: 1; S1P1 ag-PAM: -112; 5HT1E ag: 2

Results for Cc1cc(Oc2ccc(-c3ccccc3)cc2)n2ncnc2n1 ?
5HT1a ag: -3; S1P3 agonist: 0; 5HT1a antag: 46*; HTR1E antagonist: 34*; S1P1 ag-PAM: 6; 5HT1E ag: 0

How did CC(C)c1nnc(NC(=O)CCS(=O)(=O)c2nc(-c3cccs3)cc(C(F)(F)F)n2)s1 do in these assays?
5HT1a ag: -1; S1P3 agonist: -1; 5HT1a antag: 36; HTR1E antagonist: 14; S1P1 ag-PAM: 18; 5HT1E ag: 0

How did Cc1cccc(-n2cnc3cc(C(=O)N4CCCCC4)ccc32)c1 do in these assays?
5HT1a ag: 45*; 5HT1a antag: -7; HTR1E antagonist: -5; 5HT1E ag: 0

What do the screens show for `CCOC(=O)Cn1c(C)nc2ccccc21`?
5HT1a ag: 1; S1P3 agonist: -1; 5HT1a antag: -10; HTR1E antagonist: 0; 5HT1E ag: 0

Results for Cc1cc(C(=O)CN2C(=O)NC(Cc3c[nH]c4ccccc34)C2=O)c(C)n1C (configuration not stated) ?
5HT1a ag: -3; S1P3 agonist: 1; 5HT1a antag: -1; HTR1E antagonist: -7; S1P1 ag-PAM: 16; 5HT1E ag: -1

How did N#Cc1nc(COc2ccccc2)oc1N1CCC(Cc2ccccc2)CC1 do in these assays?
5HT1a ag: -4; S1P3 agonist: -1; 5HT1a antag: 49*; HTR1E antagonist: 2; S1P1 ag-PAM: 8; 5HT1E ag: -1

What do the screens show for `Clc1ccc(C2=Nn3c(nnc3-c3n[nH]c4c3CCC4)SC2)cc1`?
5HT1a ag: -1; S1P3 agonist: 2; 5HT1a antag: 24; HTR1E antagonist: 22; S1P1 ag-PAM: -46; 5HT1E ag: 1

What do the screens show for `COc1ccc(N2C(=O)CC(NCc3cccc(F)c3)C2=O)cc1` (configuration not stated)?
5HT1a ag: 0; S1P3 agonist: -1; 5HT1a antag: -28; HTR1E antagonist: -8; 5HT1E ag: 0

What do the screens show for `CCc1nnc(NC(=O)CCN2C(=O)c3ccccc3S2(=O)=O)s1`?
5HT1a ag: 1; S1P3 agonist: 0; 5HT1a antag: -1; HTR1E antagonist: -3; S1P1 ag-PAM: 2; 5HT1E ag: 0

What do the screens show for `O=C(NCCc1c[nH]c2ccccc12)C1CCN(c2nnc(N3CCCC3=O)s2)CC1`?
5HT1a ag: 0; S1P3 agonist: 0; 5HT1a antag: 6; HTR1E antagonist: -8; S1P1 ag-PAM: -23; 5HT1E ag: 46*

What do the screens show for `CC(=O)c1ccc(NS(=O)(=O)Cc2ccccc2)cc1`?
5HT1a ag: 0; S1P3 agonist: 0; 5HT1a antag: 4; HTR1E antagonist: -4; S1P1 ag-PAM: -16; 5HT1E ag: 0

What do the screens show for `Cc1cccc(N2CCN(C(=O)C3CCCN(S(=O)(=O)c4cnc[nH]4)C3)CC2C)c1` (configuration not stated)?
5HT1a ag: -5; S1P3 agonist: 2; 5HT1a antag: -7; HTR1E antagonist: -3; S1P1 ag-PAM: -22; 5HT1E ag: -1

What do the screens show for `Cc1cccc(N2CCN(CC(=O)NCC3CCCCC3)CC2)c1C`?
5HT1a ag: 41*; S1P3 agonist: 0; 5HT1a antag: 16; HTR1E antagonist: -14; S1P1 ag-PAM: 2; 5HT1E ag: 1

How did CCCOc1ccc2[nH]cc(C(=O)O)c(=O)c2c1 do in these assays?
5HT1a ag: -2; S1P3 agonist: -2; 5HT1a antag: 0; HTR1E antagonist: 6; S1P1 ag-PAM: -11; 5HT1E ag: -1

Results for CCOc1cc(C2c3c(oc4cc(C)c(Cl)cc4c3=O)C(=O)N2Cc2ccco2)ccc1O (configuration not stated) ?
5HT1a ag: 1; S1P3 agonist: 0; 5HT1a antag: -3; HTR1E antagonist: -8; S1P1 ag-PAM: -8; 5HT1E ag: 9.8*

Results for CCN1CCN(Cc2ccc(OC)c(OCc3ccccc3)c2)CC1 ?
5HT1a ag: -2; S1P3 agonist: -1; 5HT1a antag: 6; HTR1E antagonist: -5; S1P1 ag-PAM: 5; 5HT1E ag: 0

Results for COc1cc(OC)c(OC)cc1CNC1CCCCCC1 ?
5HT1a ag: 33*; S1P3 agonist: -2; 5HT1a antag: 8; HTR1E antagonist: 18; S1P1 ag-PAM: -9; 5HT1E ag: 0

What do the screens show for `CCOCCCn1c(=S)[nH]c2cc(C(=O)NCCOC)ccc2c1=O`?
5HT1a ag: 1; 5HT1a antag: 2; HTR1E antagonist: 1; 5HT1E ag: 16*

Results for CCOc1ccccc1C(=O)N1CCCCC1C (configuration not stated) ?
5HT1a ag: -1; S1P3 agonist: 0; 5HT1a antag: 3; HTR1E antagonist: -3; S1P1 ag-PAM: -14; 5HT1E ag: -1
